Calls of active or inactive are those of the source. The calls are words filed in the database; no cut-off is given here.

As a reminder, the Emax is the greatest response seen or fitted, relative to the assay's reference. The fraction unbound is free concentration divided by total concentration. As usually defined, the logD is lipophilicity at a set pH, counting ionised and neutral species. By IC50 is commonly meant the concentration at which inhibition is half-maximal.

For series [1], the target named is T1, Estrogen receptor (Homo sapiens) (UniProt P03372).
T1 sequence (whole entry): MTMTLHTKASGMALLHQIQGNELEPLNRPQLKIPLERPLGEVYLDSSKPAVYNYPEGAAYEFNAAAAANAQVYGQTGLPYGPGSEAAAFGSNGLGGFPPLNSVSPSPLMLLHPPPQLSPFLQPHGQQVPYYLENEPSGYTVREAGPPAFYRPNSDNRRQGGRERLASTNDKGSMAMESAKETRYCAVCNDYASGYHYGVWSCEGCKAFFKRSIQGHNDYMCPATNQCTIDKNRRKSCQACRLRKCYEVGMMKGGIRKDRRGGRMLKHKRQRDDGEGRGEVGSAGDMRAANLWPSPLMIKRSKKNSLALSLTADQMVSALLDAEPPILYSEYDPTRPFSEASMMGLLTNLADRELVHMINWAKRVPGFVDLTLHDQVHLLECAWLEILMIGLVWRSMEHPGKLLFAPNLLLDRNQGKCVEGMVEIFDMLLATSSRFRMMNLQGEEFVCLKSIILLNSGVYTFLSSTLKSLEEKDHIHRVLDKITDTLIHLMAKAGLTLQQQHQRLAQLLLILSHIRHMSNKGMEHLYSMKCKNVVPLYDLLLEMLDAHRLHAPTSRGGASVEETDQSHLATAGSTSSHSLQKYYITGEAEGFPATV
The series is described as follows: Induction of ERalpha degradation in human CAMA1 cells assessed as decrease in ER-alpha level at 0.1 uM by Western blot analysis relative to fulvestrant. In kind it is cell-based. Also noted: scale not given: the % may be the effect or the level left. As to conditions: CAMA-1. The essentials: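 Western blot for ERα in MCF-7 and CAMA-1 cells after treatment at 0.1 µM. ER level is expressed as % degradation relative to fulvestrant, from a single experiment (n = 1).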
Background: A western blot detects proteins with antibodies after separation by electrophoresis.

Series [2] deals with T1, Estrogen receptor (Homo sapiens). As to the kind of experiment: Induction of ERalpha degradation in human MCF7 cells assessed as maximum degradation incubated for 18 to 24 hrs by Alexa fluor 488/Hoechst staining based immunofluorescence imaging analysis relative to fulvestrant. In kind it is cell-based. The note with it: time lower […], time upper […].
Series [3] in a line: Fraction unbound in human plasma by equilibrium dialysis method. In kind it is ADME, cell-free. The essentials:
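Fraction unbound measured from DMSO stock by equilibrium dialysis in 10% human plasma.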
A general note: In equilibrium dialysis free small molecules cross a membrane that holds back macromolecules.

A short description of series [4]: Intrinsic clearance in human hepatocytes assessed per million cells. In kind it is ADME, cell-based, Hepatocyte. The note with it: read-out: CLH. The method in brief:
(§1)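 Hepatocyte intrinsic clearance measured from DMSO stock in isolated hepatocytes diluted to 1x10⁶ cells/mL; rate expressed as µl/min/10⁶ cells.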

For series [5], the target named is T1, Estrogen receptor (Homo sapiens). The series is described as follows: Induction of ERalpha degradation in human MCF7 cells assessed as decrease in ER-alpha level at 0.1 uM by Western blot analysis relative to fulvestrant. The series is classed as cell-based. Also noted: scale not given: the % may be the effect or the level left.
Series [6] is described as follows: Lipophilicity, log D of the compound in buffer and octanol at pH 7.4 by shake flask method. The series is classed as physicochemical. The essentials:
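logD at pH 7.4 by shake flask, buffer/octanol volume ratio 100:1.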

Series [7] can be described thus: Intrinsic clearance in rat hepatocytes assessed per million cells. The series is classed as ADME, cell-based, Hepatocyte. As to conditions: read-out: CLH. The essentials: as §1
In series [8] the target is T2, Estrogen receptor (Homo sapiens, UniProt P03372).
T2 sequence (P03372 whole entry): T1 sequence (whole entry)
The series is described as follows: Induction of ERalpha degradation in human MCF7 cells assessed as decrease in ER-alpha level incubated for 18 to 24 hrs by Alexa fluor 488/Hoechst staining based immunofluorescence imaging analysis. The series is classed as cell-based. The essentials:
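ER degradation in MCF-7 cells via cellular degradation assay; n ≥ 2, degradation also expressed as %Dmax relative to fulvestrant.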

Series [9] concerns the target T2, Estrogen receptor. The series is described as follows: Displacement of fluormone ES2 green reagent from human GST-tagged ERalpha LBD (282 to 595 residues) expressed in baculovirus infected insect cells incubated for 1 hrs by TR-FRET Lanthascreen assay. Background: TR-FRET usually uses a lanthanide donor and a delayed reading to cut background.
A further series has as its system Mus musculus. The series is described as follows: In vivo antagonist activity at ERalpha in human MCF7 cells xenografted CB17 SCID mouse assessed as decrease in PR expression level at 5 mg, po administered via gavage three times a week for 21 days measured 24 hrs post last dose by Western blot analysis. In kind it is functional, organism-based. As to conditions: time 21.0 day.

The subject of the next series is MCF7. As to the kind of experiment: Antitumor activity against human […] cells xenografted in CB17 SCID mouse assessed as tumor regression at 5 mg, po administered via gavage three times a week for 21 days. In kind it is functional, organism-based. As to conditions: time 21.0 day.
Series [10] addresses Voltage-gated inwardly rectifying potassium channel KCNH2 (Homo sapiens, UniProt Q12809). As to the kind of experiment: Inhibition of human ERG by plate-based planar patch clamp technique. The method in brief: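 hERG tail current inhibition recorded on a plate-based planar patch clamp system; IC50 reported.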

Chain of Voltage-gated inwardly rectifying potassium channel KCNH2 (Q12809 whole entry): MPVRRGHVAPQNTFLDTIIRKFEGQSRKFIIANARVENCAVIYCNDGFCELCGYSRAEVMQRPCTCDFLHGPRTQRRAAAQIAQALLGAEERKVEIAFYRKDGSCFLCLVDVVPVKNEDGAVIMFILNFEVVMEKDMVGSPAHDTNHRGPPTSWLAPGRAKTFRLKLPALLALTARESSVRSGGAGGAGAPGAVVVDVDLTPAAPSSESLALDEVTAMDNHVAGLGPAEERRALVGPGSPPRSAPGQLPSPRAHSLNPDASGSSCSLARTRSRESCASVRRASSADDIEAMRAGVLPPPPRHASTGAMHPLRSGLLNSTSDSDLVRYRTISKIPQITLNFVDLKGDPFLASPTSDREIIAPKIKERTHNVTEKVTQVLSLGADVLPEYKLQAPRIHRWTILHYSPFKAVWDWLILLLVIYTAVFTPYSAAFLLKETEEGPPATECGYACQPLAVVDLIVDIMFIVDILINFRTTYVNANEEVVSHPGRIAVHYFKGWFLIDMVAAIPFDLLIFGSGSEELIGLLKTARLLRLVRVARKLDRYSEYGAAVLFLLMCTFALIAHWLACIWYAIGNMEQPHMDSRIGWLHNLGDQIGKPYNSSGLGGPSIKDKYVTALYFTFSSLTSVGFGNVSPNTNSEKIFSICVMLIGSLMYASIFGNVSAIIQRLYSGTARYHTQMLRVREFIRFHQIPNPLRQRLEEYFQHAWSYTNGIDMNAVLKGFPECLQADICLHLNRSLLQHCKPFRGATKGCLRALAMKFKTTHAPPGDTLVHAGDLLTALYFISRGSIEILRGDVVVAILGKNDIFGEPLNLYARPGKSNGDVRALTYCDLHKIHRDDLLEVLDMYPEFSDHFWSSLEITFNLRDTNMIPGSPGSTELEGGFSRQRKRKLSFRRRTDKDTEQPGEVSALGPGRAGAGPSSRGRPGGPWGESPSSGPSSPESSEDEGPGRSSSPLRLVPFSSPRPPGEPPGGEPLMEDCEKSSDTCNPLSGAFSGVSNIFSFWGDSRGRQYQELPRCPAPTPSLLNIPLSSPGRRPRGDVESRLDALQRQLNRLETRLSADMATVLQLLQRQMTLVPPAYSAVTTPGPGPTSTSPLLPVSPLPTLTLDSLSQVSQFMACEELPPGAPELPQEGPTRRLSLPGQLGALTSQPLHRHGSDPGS

Take `C[C@@H]1Cc2c(ccc3[nH]ccc23)[C@@H](c2ccc(NC3CN(CCCF)C3)cn2)N1CC(F)(F)F`: the Activity was determined as 85% in [1] and 98% in series [5]. In series [2], the Emax is 98%. The fraction unbound in series [3] is 0.073. In addition, the values for the hepatocyte CLint in series [4] and in series [7] were 3 µL/min/1e6 cells and 10 µL/min/1e6 cells, respectively. Further, the logD in series [6] was 3.2. Besides, the IC50 at Estrogen receptor [8] was 0.158 nM; at Estrogen receptor [9], 3.16 nM.
Turning to `C[C@]12CC[C@@H]3c4ccc(O)cc4C[C@@H](CCCCCCCCC[S+]([O-])CCCC(F)(F)C(F)(F)F)[C@H]3[C@@H]1CC[C@@H]2O` (stereo partly specified), the outcome in the series with Mus musculus and in the series on MCF7 was Active.
For the compound `COc1cc(OCCN2CC(CF)C2)ccc1[C@@H]1c2ccc3[nH]ncc3c2C[C@@H](C)N1CC1(F)CC1`, the Activity in series [1] was found to be 88%; in [5] it was 79%. In [2], the Emax came to 96%. In series [3], the fraction unbound stood at 0.21. The hepatocyte CLint came to 7 µL/min/1e6 cells in series [4] and 20 µL/min/1e6 cells in series [7]. For the same compound, on Estrogen receptor [8], the concentration for half-maximal inhibition (IC50) was 0.126 nM.
On to `C[C@@H]1Cc2c(ccc3[nH]ncc23)[C@@H](c2ccc(OCCN3CC(CF)C3)cn2)N1CC(F)F`, for which the Activity in series [1] came out at 88%; in series [5], 97%. Besides, the Emax in [2] was determined as 98%. The same compound registered a fraction unbound in [3] of 0.49. Moreover, the hepatocyte CLint in series [4] is 5 µL/min/1e6 cells; in series [7] it was 36 µL/min/1e6 cells. Also, the IC50 was 0.501 nM on Estrogen receptor [8] and 2.51 nM at Estrogen receptor [9].
`C[C@@H]1Cc2c(ccc3[nH]ncc23)[C@@H](c2ccc(N[C@H]3CCN(CCCF)C3)cn2)N1CC(F)(F)F`: the IC50 was 13000 nM in series [10], 0.126 nM on Estrogen receptor [8] and 2.51 nM at Estrogen receptor [9]. Also, the Activity in [1] came out at 104%; in [5], 95%. For the same compound, the Emax in series [2] was 99%. In series [3], this compound yielded a fraction unbound of 0.18. Moreover, the hepatocyte CLint was found to be 5 µL/min/1e6 cells in series [4] and 22 µL/min/1e6 cells in series [7]. The same compound gave a logD in [6] of 3.
`CC(C)CN1[C@H](c2ccc(OCCN3CC(CF)C3)cc2)c2ccc3[nH]ncc3c2C[C@H]1C`: in series [2], the Emax worked out at 99%. The compound further showed a fraction unbound in [3] of 0.11. Further, the hepatocyte CLint in [4] came out at 8 µL/min/1e6 cells; in [7], 66 µL/min/1e6 cells. In [6], the logD worked out at 3.4. The results for the IC50 at Estrogen receptor [8] and at Estrogen receptor [9] were 0.158 nM and 2 nM, respectively.
Take `C[C@@H]1Cc2c(ccc3[nH]ncc23)[C@@](C)(c2ccc(NC3CN(CCCF)C3)cn2)N1CC(F)F`: the IC50 was 13000 nM in series [10], 1 nM at Estrogen receptor [8] and 10 nM at Estrogen receptor [9]. The Emax in series [2] is 96%. In series [3], this compound gave a fraction unbound of 0.1. Moreover, the hepatocyte CLint in series [7] came out at 114 µL/min/1e6 cells.
Turning to `C[C@@H]1Cc2c(ccc3[nH]ncc23)[C@@H](c2ccc(OCCN3CC(CF)C3)cn2)N1CC1(F)CC1`, the Activity in series [1] was found to be 87%; in [5], 75%. Also, in series [2], the Emax stood at 98%. For the same compound, in series [3], the fraction unbound was determined as 0.34. Also, the hepatocyte CLint was determined as 8 µL/min/1e6 cells in [4] and 38 µL/min/1e6 cells in series [7]. Further, the values for the IC50 on Estrogen receptor [8] and on Estrogen receptor [9] were 0.398 nM and 1.26 nM, respectively.
In the case of `CC(C)CN1[C@H](c2c(F)cc(OCCN3CC(CF)C3)cc2F)c2ccc3[nH]ncc3c2C[C@H]1C`, the Emax in series [2] was determined as 99%. In series [3], this compound returned a fraction unbound of 0.004. For the same compound, the hepatocyte CLint came out at 9 µL/min/1e6 cells in series [4] and 74 µL/min/1e6 cells in series [7]. This compound also gave a logD in series [6] of 4.6. Besides, the IC50 at Estrogen receptor [8] was 0.2 nM; at Estrogen receptor [9], 0.794 nM.
With `CC(C)CN1[C@H](c2ccc(OCCN3CC(CF)C3)cn2)c2ccc3[nH]ncc3c2C[C@H]1C`, in series [2], the Emax stood at 99%. Besides, the fraction unbound in series [3] was found to be 0.19. Also, the values for the hepatocyte CLint in series [4] and in series [7] were 8 µL/min/1e6 cells and 41 µL/min/1e6 cells, respectively. Moreover, in series [6], the logD stood at 3.2. Further, the IC50 at Estrogen receptor [8] was 0.398 nM; at Estrogen receptor [9], 10 nM.
Regarding `COc1cc(OCCN2CC(CF)C2)ccc1[C@@H]1c2ccc3[nH]ncc3c2C[C@@H](C)N1CC(C)(C)F`, the Activity in [1] is 74%; in [5] it was 69%. Moreover, the Emax in [2] amounted to 95%. The compound also returned a fraction unbound in series [3] of 0.065. For the same compound, the results for the hepatocyte CLint in series [4] and in series [7] were 12 µL/min/1e6 cells and 28 µL/min/1e6 cells, respectively. The logD in [6] stood at 3.6. The compound further gave an IC50 at Estrogen receptor [9] of 3.16 nM.
Take `C[C@@H]1Cc2c(ccc3[nH]ncc23)[C@@H](c2c(F)cc(OCCN3CC(CF)C3)cc2F)N1CC(C)(C)F`: the Activity amounted to 66% in series [1] and 84% in [5]. In series [3], the fraction unbound is 0.008. In addition, the hepatocyte CLint in series [4] was determined as 8 µL/min/1e6 cells; in [7] it was 88 µL/min/1e6 cells. Also, the logD in [6] is 4.4. Moreover, the values for the IC50 at Estrogen receptor [8] and on Estrogen receptor [9] were 0.126 nM and 1 nM, respectively.
Turning to `C[C@@H]1Cc2c(ccc3[nH]ncc23)[C@@H](c2ccc(OCCN3CC(CF)C3)cn2)N1CC(F)(F)F`, the Activity stood at 80% in series [1] and 91% in [5]. For the same compound, the Emax in series [2] was 96%. For the same compound, in [3], the fraction unbound was 0.22. Also, the hepatocyte CLint is 3 µL/min/1e6 cells in [4] and 45 µL/min/1e6 cells in series [7]. In addition, the logD in series [6] amounted to 3. In addition, the IC50 on Estrogen receptor [8] is 0.398 nM; on Estrogen receptor [9], 1.26 nM.

(Values after ChEMBL document CHEMBL4673245, “Discovery of AZD9833, a Potent and Orally Bioavailable Selective Estrogen Receptor Degrader and Antagonist” (J Med Chem, 2020).)
